# Data from ChEMBL document CHEMBL3352181, “Novel phenyl and pyridyl substituted derivatives of isoindolines: Synthesis, antitumor activity and DNA binding features” (Eur J Med Chem, 2014).
# Calls of active or inactive are those of the source. No cut-off for these calls is given here.
# Columns and labels:
# [1] = tested on: Calf thymus DNA; test: Binding affinity to calf thymus DNA assessed as change in melting temperature at drug/ base pair ratio of 0.5 by spectrophotometry; type: nucleic-acid assay; conditions: Bos taurus
# Summary of the method: (§1)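 CT-DNA absorbance followed at 260 nm from 20 to 100 °C, rising 1 °C per min, in BPE buffer, with or without compound at drug/base-pair ratio 0.25 or 0.5. Tm taken as midpoint of the hyperchromic transition from first-derivative plots. ΔTm is Tm with compound minus Tm of DNA alone.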
# [2] = tested on: Nucleic Acid; test: Induction of DNA intercalation in supercoiled pUC19 DNA in presence of human topoisomerase 1 assessed as effect on topoisomerase 1-mediated DNA relaxation at 50 uM by agarose gel electrophoresis; type: nucleic-acid assay; conditions: Escherichia coli
# Summary of the method: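 Supercoiled pUC19 incubated with human topoisomerase I and graded compound concentrations. Stopped with SDS/proteinase K. DNA forms resolved on 1% agarose in TBE, 2 h at 120 V, stained post-run with ethidium bromide and viewed under UV. Camptothecin was the topo I poison control.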
# [3] = tested on: Calf thymus DNA; test: Binding affinity to calf thymus DNA at 50 uM circular dichroism spectroscopy; type: nucleic-acid assay; conditions: Bos taurus
# Summary of the method: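 CD spectra recorded from 480 to 230 nm, 10 mm path, 20 °C, in BPE buffer. CT-DNA (50 µM) incubated with compound rising from 1 to 60 µM or to 80 µM. Compound without DNA served as the control for intrinsic CD.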
# [4] = Binding affinity to pBluescript 265 bp DNA fragment (unknown origin) assessed binding to AT-rich ATTA sequence at 1 to 25 uM incubated for 15 mins by DNase-1 foot printing assay
# Summary of the method: (§2)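 265 bp EcoRI/PvuII fragment of pBluescript, 3'-end labelled with α[32P]-dATP, incubated with compound (up to 50 µM) for 15 min at 37 °C, then mildly digested with DNase I. Run on 8% denaturing polyacrylamide/8 M urea gels and imaged by phosphor screen. Base positions assigned against a DMS/piperidine G-track.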
# [5] = Binding affinity to pBluescript 265 bp DNA fragment (unknown origin) assessed binding to ACAA sequence at 1 to 25 uM incubated for 15 mins by DNase-1 foot printing assay; summary of the method: as §2
# [6] = tested on: MCF7; test: Antiproliferative activity against human MCF7 cells assessed as inhibition of cell proliferation after 72 hrs by MTT assay; type: functional, cell-based
# Summary of the method: (§3)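 Cells grown as monolayers in DMEM with 10% FBS, 2 mM L-glutamine, penicillin/streptomycin, 37 °C, 5% CO2. Seeded at 5000/well on day 0. Compounds added after 24 h as five serial dilutions (0,01 to 100 µM), DMSO ≤0.1%, then 72 h. MTT read-out converted to percentage growth. IC50 by linear regression; quadruplicates in three experiments.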
# [7] = Binding affinity to pBluescript 265 bp DNA fragment (unknown origin) assessed binding to AT-rich AATT sequence at 1 to 25 uM incubated for 15 mins by DNase-1 foot printing assay; summary of the method: as §2
# [8] = molecular target: T1, DNA topoisomerase 1 (Homo sapiens) (UniProt P11387); test: Inhibition of human topoisomerase 1 assessed as topoisomerase poison activity by measuring generation of open circular DNA using supercoiled pUC19 DNA at 5 to 50 uM by agarose gel electrophoresis
# T1 sequence (whole entry): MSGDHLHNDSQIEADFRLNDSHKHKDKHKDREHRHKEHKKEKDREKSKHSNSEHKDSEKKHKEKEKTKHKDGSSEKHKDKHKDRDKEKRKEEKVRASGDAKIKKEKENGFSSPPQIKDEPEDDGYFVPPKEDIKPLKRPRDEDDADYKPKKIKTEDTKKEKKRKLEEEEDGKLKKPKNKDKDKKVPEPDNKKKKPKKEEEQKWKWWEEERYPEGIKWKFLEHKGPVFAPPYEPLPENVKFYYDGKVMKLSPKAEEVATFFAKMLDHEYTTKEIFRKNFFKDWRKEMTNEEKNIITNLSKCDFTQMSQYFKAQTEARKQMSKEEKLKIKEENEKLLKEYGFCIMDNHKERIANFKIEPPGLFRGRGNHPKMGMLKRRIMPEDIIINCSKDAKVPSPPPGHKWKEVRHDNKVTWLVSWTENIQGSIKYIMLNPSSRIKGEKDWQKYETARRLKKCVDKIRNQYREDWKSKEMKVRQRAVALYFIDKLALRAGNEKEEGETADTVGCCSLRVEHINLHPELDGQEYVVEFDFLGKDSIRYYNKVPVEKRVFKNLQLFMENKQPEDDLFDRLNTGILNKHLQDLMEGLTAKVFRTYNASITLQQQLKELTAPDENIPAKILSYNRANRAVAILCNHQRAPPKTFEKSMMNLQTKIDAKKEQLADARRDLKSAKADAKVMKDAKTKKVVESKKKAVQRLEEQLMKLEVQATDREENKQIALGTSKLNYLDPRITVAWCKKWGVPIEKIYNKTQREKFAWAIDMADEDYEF
# Summary of the method: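 Supercoiled pUC19 plasmid was incubated with human topoisomerase I and graded compound concentrations. Reactions were stopped with SDS and proteinase K. DNA forms were resolved on 1% agarose in TBE (2 h, 120 V), post-stained with ethidium bromide and photographed under UV. Poisoning was read as appearance of nicked DNA, with camptothecin as the positive control.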
# [9] = Antiproliferative activity against human WI38 cells assessed as inhibition of cell proliferation after 72 hrs by MTT assay; type: cell-based, WI-38; summary of the method: as §3
# [10] = tested on: HeLa; test: Antiproliferative activity against human HeLa cells assessed as inhibition of cell proliferation after 72 hrs by MTT assay; type: functional, cell-based; summary of the method: as §3
# [11] = Binding affinity to pBluescript 265 bp DNA fragment (unknown origin) assessed binding to TTGT) sequence at 1 to 25 uM incubated for 15 mins by DNase-1 foot printing assay; summary of the method: as §2
# [12] = tested on: HepG2; test: Antiproliferative activity against human HepG2 cells assessed as inhibition of cell proliferation after 72 hrs by MTT assay; type: functional, cell-based; summary of the method: as §3
# [13] = tested on: Calf thymus DNA; test: Binding affinity to calf thymus DNA assessed as change in melting temperature at drug/ base pair ratio of 0.25 by spectrophotometry; type: nucleic-acid assay; conditions: Bos taurus; summary of the method: as §1
# [14] = tested on: SW-620; test: (§4) Antiproliferative activity against human SW620 cells assessed as inhibition of cell proliferation after 72 hrs by MTT assay; type: functional, cell-based; summary of the method: as §3
# [15] = as §4; type: functional, cell-based, SW-620; conditions: Homo sapiens, SW-620, 72 h; summary of the method: as §3
smiles,measurement,setting,value
CC(C)NC(=N)c1ccc(/N=C2\c3ccccc3CN2c2ccc(C(=N)NC(C)C)cc2)cc1.Cl,ΔTm,[1],11.3 °C
same,Activity,[2],inactive
same,Activity,[3],Active
same,Activity,[4],Active
same,Activity,[5],Active
same,inhibition,[6],Dose-dependent effect
same,IC50,"[6]; Homo sapiens, MCF7, 72 h",53.4 µM
same,Activity,[7],Active
same,inhibition,[8],inactive
same,IC50,"[9]; Homo sapiens, WI-38, 72 h",53.9 µM
same,inhibition (INH),"[9]; human, wi-38, 72 h",Dose-dependent effect
same,inhibition,[10],Dose-dependent effect
same,IC50,"[10]; Homo sapiens, HeLa, 72 h",> 100 µM
same,Activity,[11],Active
same,inhibition,[12],Dose-dependent effect
same,IC50,"[12]; HepG2, 72 h",62.2 µM
same,ΔTm,[13],6.3 °C
same,inhibition,[14],Dose-dependent effect
same,IC50,[15],> 100 µM
